Results pooled from the literature.
Each line is one published result; the experiments were not run side by side.
Target: Delta-type opioid receptor (OPRD1, Homo sapiens, UniProt P41143)
Effect on: ligand displacement
Concentration: 10 µM

Structure (SMILES)	technique	inhibition
Cc1cc(-c2nc(CN3CCNCC3)no2)cc2c1C(=O)N(Cc1ccc(OC(F)(F)F)cc1)C2	radioligand	45%
CCCNc1nc2ccccc2n1Cc1ccc(Cl)cc1		-5.69%
CCN(Cc1ccccc1C(F)(F)F)C(=O)C1CCN(S(=O)(=O)c2ccc3[nH]ncc3c2)CC1	radioligand	6%
CCN(CC)c1ccc(C2Nc3ccc(C(=O)c4ccccc4)cc3NC3=C2C(=O)CC(C)(C)C3)cc1 (centres unmarked)	radioligand	12%
O=C(c1ccc(Cl)cc1)N(Cc1ccccc1)C1CCCCC1		33.4%
O=C1N=C(N2CCCCN2)S/C1=C\c1ccc(F)cc1O	radioligand	13%
N#Cc1cc(Cn2c(N3CCCC3)nc3ccccc32)ccc1F		-11.4%
COc1cc(NC(C)=O)c(Cl)cc1C(=O)Nc1nccs1		20.9%
